40 compounds from ChEMBL document CHEMBL2321666, “Discovery of a Series of Thiazole Derivatives as Novel Inhibitors of Metastatic Cancer Cell Migration and Invasion” (ACS Med Chem Lett, 2013) can be followed below.

For data set [1], the system named is MDA-MB-231. As to the kind of experiment: Inhibition of cell migration in human MDA-MB-231 cells assessed as total number of cells at 10 uM after 24 hrs by transwell migration assay relative to control; values are per cent of control. The conditions noted are these: MDA-MB-231, 24 h.
The test system of data set [2] is MDA-MB-231. The data set can be described thus: Cytotoxicity against human MDA-MB-231 cells assessed as colony formation at 10 uM after 2 weeks relative to control. It counts as cell-based. The conditions noted are these: mda-mb-231, 336 h. In short, it runs like this: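 Clonogenic assay: MDA-MB-231 cells grown for 14 days in six-well plates with or without 10 μM compound. Colony formation expressed as % of DMSO vehicle control.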

Data set [3] relates to HeLa. As to the kind of experiment: Inhibition of cell migration in human HeLa cells assessed as total number of cells at 10 uM after 24 hrs by transwell migration assay relative to control. Type of data set: functional.
For data set [4], the system named is MDA-MB-231. The data set can be described thus: Inhibition of cell migration in human MDA-MB-231 cells assessed as total number of cells after 24 hrs by transwell migration assay. It counts as functional, cell-based. The conditions noted are these: for IC50: MDA-MB-231, 24 h. In short, it runs like this:
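Dose-response transwell migration in MDA-MB-231 cells: 2.5 × 10^4 cells in serum-free upper chamber, 5% FBS in the lower chamber.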

In data set [5] the test system is MDA-MB-231. As to the kind of experiment: Inhibition of cell invasion in human MDA-MB-231 cells assessed as total number of cells at 10 uM after 24 hrs by matrigel invasion assay relative to control. Type of data set: functional. The conditions noted are these: MDA-MB-231, 24 h.
The next data set has as its system A549. The data set can be described thus: Inhibition of cell migration in human A549 cells assessed as total number of cells at 10 uM after 24 hrs by transwell migration assay relative to control. Type of data set: functional. The conditions noted are these: A549, 24 h.
Data set [6] deals with MDA-MB-231. The data set can be described thus: Inhibition of serum-induced actin-rich membrane protrusion in human MDA-MB-231 cells assessed as reduction of f-actin intensity at 10 uM after overnight incubation by fluorescent microscopic analysis. Type of data set: functional. In short, it runs like this: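 MDA-MB-231 cells serum-starved with or without 10 μM compound, then serum-stimulated for 2 h to induce actin-rich membrane protrusions. F-actin was stained and imaged by fluorescence microscopy, and f-actin intensity was quantified against DMSO-treated cells.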

For data set [7], the system named is MDA-MB-231. As to the kind of experiment: Reduction of fascin localization in actin-rich membrane protrusion in human MDA-MB-231 cells at 10 uM by immuno fluorescence microscopic analysis. Type of data set: functional, cell-based.
The subject of data set [8] is HeLa. The data set can be described thus: Cytotoxicity against human HeLa cells assessed as colony formation at 10 uM after 2 weeks relative to control. Type of data set: cell-based. The conditions noted are these: 336 h.

Active and inactive are the calls of the source. No cut-off for these calls is given here.

As to `COc1cc(OC)c(-c2csc(N(C)C(=O)c3ccccc3)n2)c(OC)c1`, the level, % of control at 10 µM in the data set with MDA-MB-231 [1] came to 91.5%. Besides, in the data set with MDA-MB-231 [2], the Activity amounted to 110.4%.
For `COc1cc(C(=O)/N=c2/scc(-c3ccccc3)n2C)cc(OC)c1OC`, in that order: 26.5% and 75.4%.
With `COc1cc(OC)c(-c2cs/c(=N/C(=O)c3ccccc3)n2C)c(OC)c1`, the level, % of control at 10 µM with MDA-MB-231 [1] turned out to be 40.6%. In addition, in the data set on MDA-MB-231 [2], the Activity was 94%.
For `Cn1c(-c2ccccc2)cs/c1=N/C(=O)c1ccc(Br)cc1` the same measures were 59.7% and 63.8%.
For `Cc1ccc(-c2cs/c(=N/C(=O)c3cccs3)n2C)c(C)c1`, in that order: 37.1% and 102.3%.
For `Cc1ccc(-c2csc(N(C)C(=O)c3cccs3)n2)c(C)c1` the same measures were 72.2% and 97.7%.
Turning to `CN(C(=O)c1ccccc1)c1nc(-c2ccccc2)cs1`, the level, % of control at 10 µM in the data set on MDA-MB-231 [1] came to 39.2%. Moreover, the inhibition at 10 µM in the data set with HeLa [3] stood at 60%; in the data set on MDA-MB-231 [5], 40%. In addition, in the data set with MDA-MB-231 [4], the IC50 stood at 366 nM. Further, the Activity in the data set on MDA-MB-231 [2] was determined as 123.4%.
Consider `Cc1ccc(-c2cs/c(=N/C(=O)c3ccccc3)n2C)c(C)c1`, for which the inhibition at 10 µM came to 80% in the data set on A549, 80% with HeLa [3], 55% with MDA-MB-231 [6] and 60% in the data set on MDA-MB-231 [5]. Also, the level, % of control at 10 µM in the data set on MDA-MB-231 [1] is 14.3%. Moreover, the inhibition entry in the data set with MDA-MB-231 [4] was “Dose-dependent effect”. Moreover, the IC50 with MDA-MB-231 [4] is 176 nM. Moreover, the outcome with MDA-MB-231 [7] was Active. Also, the Activity with MDA-MB-231 [2] is 120.9%; in the data set on HeLa [8], 85%.
As for `COc1cc(C(=O)Nc2nc(-c3ccccc3)cs2)cc(OC)c1OC`, in the data set with MDA-MB-231 [1], the level, % of control at 10 µM came to 46.5%. The Activity with MDA-MB-231 [2] stood at 80.9%.
For `CN(C(=O)C1CCCCC1)c1nc(-c2ccccc2)cs1`, in that order: 72.7% and 97.5%.
For `O=C(Nc1nc(-c2ccccc2)cs1)C1CCCC1` the same measures were 68.2% and 99.8%.
Turning to `CN(C(=O)c1ccc(Br)cc1)c1nc(-c2ccccc2)cs1`, the level, % of control at 10 µM with MDA-MB-231 [1] came to 78.2%. Besides, the Activity in the data set on MDA-MB-231 [2] was 107.7%.
Regarding `Nc1nc(-c2ccccc2)cs1`, in the data set with MDA-MB-231 [1], the level, % of control at 10 µM was found to be 86%. Also, in the data set with MDA-MB-231 [2], the Activity was determined as 103.6%.
For `COc1ccc(C(=O)N(C)c2nc(-c3ccccc3)cs2)cc1OC`, in that order: 43.5% and 97.1%.
In the case of `CCCCCCCCCCCC(=O)Nc1nc(-c2ccccc2)cs1`, the level, % of control at 10 µM in the data set on MDA-MB-231 [1] was 28.3%. For the same compound, the inhibition at 10 µM stood at 60% with HeLa [3] and 40% in the data set on MDA-MB-231 [5]. Besides, the 50% inhibitory concentration (IC50) with MDA-MB-231 [4] is 1010 nM. Besides, the Activity in the data set on MDA-MB-231 [2] is listed as 71.5%; in the data set with HeLa [8], “Non-toxic”.
Turning to `O=C(Nc1nc(-c2ccccc2)cs1)c1ccc(Cl)cc1`, the level, % of control at 10 µM in the data set with MDA-MB-231 [1] is 78%. The Activity in the data set with MDA-MB-231 [2] amounted to 95%.
For `CCCCCC(=O)N(C)c1nc(-c2ccccc2)cs1`, in that order: 71.4% and 127.5%.
For `O=C(Nc1nc(-c2ccccc2)cs1)C1CCCCC1` the same measures were 92.7% and 103.4%.
For `Cn1c(-c2ccccc2)cs/c1=N/C(=O)c1ccco1` the same measures were 77.6% and 107.3%.
Regarding `O=C(Nc1nc(-c2ccccc2)cs1)c1cccs1`, the level, % of control at 10 µM in the data set with MDA-MB-231 [1] worked out at 34.5%. In addition, the values for the inhibition at 10 µM in the data set with HeLa [3] and in the data set on MDA-MB-231 [5] were 60% and 40%, respectively. Besides, the IC50 in the data set on MDA-MB-231 [4] was 2490 nM. Further, in the data set with MDA-MB-231 [2], the Activity came out at 85.9%.
Consider `O=C(Nc1nc(-c2ccccc2)cs1)c1ccco1`, for which, in the data set with MDA-MB-231 [1], the level, % of control at 10 µM was determined as 88%. Further, in the data set on MDA-MB-231 [2], the Activity came to 98.8%.
For `O=C(Nc1nc(-c2ccccc2)cs1)c1cccnc1` the same measures were 80.8% and 102.8%.
Turning to `O=C(Nc1nc(-c2ccccc2)cs1)c1ccccc1`, the level, % of control at 10 µM in the data set with MDA-MB-231 [1] stood at 31.3%. Moreover, the inhibition at 10 µM was determined as 60% in the data set with HeLa [3] and 40% with MDA-MB-231 [5]. Besides, the IC50 in the data set with MDA-MB-231 [4] turned out to be 1290 nM. Besides, the Activity in the data set on MDA-MB-231 [2] is listed as 105.2%.
For `Cn1c(-c2ccccc2)cs/c1=N/C(=O)c1cccnc1`, the level, % of control at 10 µM with MDA-MB-231 [1] stood at 62%. Moreover, in the data set with MDA-MB-231 [2], the Activity came out at 111.5%.
As to `CCn1c(-c2ccccc2)cs/c1=N/C(=O)c1cccs1`, in the data set with MDA-MB-231 [1], the level, % of control at 10 µM is 32.1%. In addition, the inhibition at 10 µM in the data set with HeLa [3] was 60%; in the data set with MDA-MB-231 [5], 40%. In addition, the IC50 with MDA-MB-231 [4] amounted to 2080 nM. Also, the Activity is reported as 97.7% with MDA-MB-231 [2] and 45% with HeLa [8].
In the case of `COc1ccc(C(=O)/N=c2/scc(-c3ccccc3)n2C)cc1OC`, the level, % of control at 10 µM in the data set with MDA-MB-231 [1] stood at 35.9%. Besides, in the data set with MDA-MB-231 [2], the Activity is on record as 40.9%.
For `Cc1ccc(-c2csc(NC(=O)c3cccs3)n2)c(C)c1`, in that order: 40.9% and 67.5%.
On to `Cn1c(-c2ccccc2)cs/c1=N/C(=O)c1ccccc1`, for which the level, % of control at 10 µM in the data set with MDA-MB-231 [1] is 13%. Further, the inhibition at 10 µM in the data set on HeLa [3] came out at 60%; in the data set on MDA-MB-231 [5], 40%. For the same compound, the IC50 with MDA-MB-231 [4] was 189 nM. The Activity in the data set with MDA-MB-231 [2] is reported as 25.2%; with HeLa [8], “Toxic”.
Regarding `O=C(Nc1nc(-c2ccccc2)cs1)c1ccncc1`, the level, % of control at 10 µM with MDA-MB-231 [1] was 32.3%. In addition, the inhibition at 10 µM in the data set on HeLa [3] was 60%; in the data set with MDA-MB-231 [5] it was 40%. Also, the IC50 in the data set on MDA-MB-231 [4] was 2870 nM. For the same compound, in the data set on MDA-MB-231 [2], the Activity is 95.5%.
For the compound `O=C(Nc1nc(-c2ccccc2)cs1)c1ccc(Br)cc1`, the level, % of control at 10 µM in the data set on MDA-MB-231 [1] came out at 103%. In the data set on MDA-MB-231 [2], the Activity came to 98.6%.
For `COc1cc(OC)c(-c2csc(NC(=O)c3ccccc3)n2)c(OC)c1`, in that order: 59.2% and 108.8%.
With `CCCCCCCCCCCC(=O)N(C)c1nc(-c2ccccc2)cs1`, in the data set with MDA-MB-231 [1], the level, % of control at 10 µM came to 80%. In addition, in the data set with MDA-MB-231 [2], the Activity is 111.1%.
For `COc1ccc(C(=O)Nc2nc(-c3ccccc3)cs2)cc1OC`, in that order: 18.6% and 57.3%.
For `Cn1c(-c2ccccc2)cs/c1=N/C(=O)c1cccs1` the same measures were 43.3% and 85%.
For `CN(C(=O)C1CCCC1)c1nc(-c2ccccc2)cs1`, in that order: 54.3% and 132.4%.
Turning to `CCCCCC(=O)Nc1nc(-c2ccccc2)cs1`, the level, % of control at 10 µM in the data set with MDA-MB-231 [1] is 75.2%. Also, the Activity with MDA-MB-231 [2] is listed as 90.7%.
As for `Cn1c(-c2ccccc2)cs/c1=N/C(=O)c1ccc(Cl)cc1`, the level, % of control at 10 µM in the data set on MDA-MB-231 [1] came out at 28.1%. Moreover, the inhibition at 10 µM is 60% with HeLa [3] and 40% in the data set with MDA-MB-231 [5]. Moreover, in the data set with MDA-MB-231 [4], the IC50 stood at 1120 nM. The Activity in the data set on MDA-MB-231 [2] is listed as 98.2%.
As to `CCN(C(=O)c1ccco1)c1nc(-c2ccccc2)cs1`, in the data set on MDA-MB-231 [1], the level, % of control at 10 µM came to 54.5%. For the same compound, in the data set with MDA-MB-231 [2], the Activity is listed as 96.5%.
For `Cc1ccc(-c2csc(N)n2)c(C)c1` the same measures were 45.5% and 110.9%.
Consider `Cc1ccc(-c2csc(NC(=O)c3ccccc3)n2)c(C)c1`, for which, in the data set on MDA-MB-231 [1], the level, % of control at 10 µM is 33.7%. Moreover, the inhibition at 10 µM turned out to be 60% in the data set on HeLa [3] and 40% in the data set with MDA-MB-231 [5]. Further, in the data set on MDA-MB-231 [4], the IC50 is 839 nM. In addition, in the data set with MDA-MB-231 [2], the Activity is given as 85%.

Broadly, the inhibition is the share of the control response that was lost under treatment. Usually IC50 stands for the concentration at which inhibition is half-maximal.
